Columns and labels:
Aurora kinase B = Aurora kinase B (Homo sapiens, UniProt Q96GD4); test: Inhibition of aurora B (unknown origin)
[1] = molecular target: T1, Inhibitor of nuclear factor kappa-B kinase subunit epsilon (Homo sapiens, UniProt Q14164); test: Inhibition of IKK-epsilon (unknown origin) using 5FAM-AKELDQGSLCTpSFVGTLQ-NH2 as substrate by microfluidic mobility shift assay
T1 sequence (Q14164 whole entry): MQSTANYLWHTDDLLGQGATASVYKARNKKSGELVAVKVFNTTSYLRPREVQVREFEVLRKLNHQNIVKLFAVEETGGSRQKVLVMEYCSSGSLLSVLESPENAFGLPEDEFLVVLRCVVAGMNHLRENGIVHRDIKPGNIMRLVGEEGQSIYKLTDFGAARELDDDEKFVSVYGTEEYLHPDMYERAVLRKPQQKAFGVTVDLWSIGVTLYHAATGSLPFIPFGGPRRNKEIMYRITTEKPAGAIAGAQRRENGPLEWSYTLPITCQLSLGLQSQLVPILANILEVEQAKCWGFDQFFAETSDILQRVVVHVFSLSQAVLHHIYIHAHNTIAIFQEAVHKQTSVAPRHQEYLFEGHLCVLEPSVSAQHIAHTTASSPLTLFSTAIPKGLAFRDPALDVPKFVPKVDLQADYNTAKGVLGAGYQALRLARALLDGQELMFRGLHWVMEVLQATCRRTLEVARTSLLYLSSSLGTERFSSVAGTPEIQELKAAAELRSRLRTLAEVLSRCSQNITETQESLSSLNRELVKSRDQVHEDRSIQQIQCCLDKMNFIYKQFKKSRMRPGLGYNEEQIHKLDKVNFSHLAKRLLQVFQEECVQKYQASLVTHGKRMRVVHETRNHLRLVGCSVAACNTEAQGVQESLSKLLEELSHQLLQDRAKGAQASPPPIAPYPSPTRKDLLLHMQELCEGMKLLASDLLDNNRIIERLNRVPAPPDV
Outline: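 Recombinant IKK-ε (4 nM) in HEPES buffer with 1.5 µM 5FAM-labelled peptide substrate, ATP at its K_M, and 10 mM MgCl2. The 10-point titration used half-log serial dilutions. Reactions ran at room temperature for a set time, were quenched with EDTA-containing HEPES, and were read by microfluidic mobility shift. Percent inhibition came from the ratio of phosphorylated to total peptide.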

[2] = molecular target: T2, Serine/threonine-protein kinase TBK1 (Homo sapiens, UniProt Q9UHD2); test: Inhibition of TBK1 in HEK293 cells after 4.5 hrs by ISRE-luciferase reporter gene assay in presence of poly I:C; format: cell-based
T2 sequence (Q9UHD2 whole entry): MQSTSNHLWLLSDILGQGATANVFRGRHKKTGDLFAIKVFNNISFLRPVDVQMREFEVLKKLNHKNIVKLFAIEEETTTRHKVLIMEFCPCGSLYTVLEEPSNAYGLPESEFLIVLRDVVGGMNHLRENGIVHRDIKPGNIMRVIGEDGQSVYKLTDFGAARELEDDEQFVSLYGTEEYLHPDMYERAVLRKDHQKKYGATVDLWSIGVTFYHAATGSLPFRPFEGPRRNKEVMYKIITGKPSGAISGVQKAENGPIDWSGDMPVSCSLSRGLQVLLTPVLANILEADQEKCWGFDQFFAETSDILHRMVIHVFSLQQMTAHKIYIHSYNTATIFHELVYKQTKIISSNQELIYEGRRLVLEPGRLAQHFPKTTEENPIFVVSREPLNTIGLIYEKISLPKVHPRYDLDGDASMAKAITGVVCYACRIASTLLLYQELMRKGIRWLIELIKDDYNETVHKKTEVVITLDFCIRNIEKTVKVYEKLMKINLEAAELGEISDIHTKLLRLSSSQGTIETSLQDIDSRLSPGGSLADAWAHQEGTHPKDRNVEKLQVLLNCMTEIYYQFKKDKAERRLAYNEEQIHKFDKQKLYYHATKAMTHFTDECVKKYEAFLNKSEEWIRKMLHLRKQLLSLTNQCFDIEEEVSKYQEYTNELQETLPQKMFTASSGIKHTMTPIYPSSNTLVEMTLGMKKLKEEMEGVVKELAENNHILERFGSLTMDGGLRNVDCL

[3] = molecular target: T2, Serine/threonine-protein kinase TBK1; test: Inhibition of recombinant full-length TBK1 (unknown origin) using CK1tide as substrate by microfluidic mobility shift assay
[4] = molecular target: Cyclin-dependent kinase 2 (Homo sapiens, UniProt P24941); test: Inhibition of CDK2 (unknown origin)

Aurora kinase B, sequence (Q96GD4 whole entry): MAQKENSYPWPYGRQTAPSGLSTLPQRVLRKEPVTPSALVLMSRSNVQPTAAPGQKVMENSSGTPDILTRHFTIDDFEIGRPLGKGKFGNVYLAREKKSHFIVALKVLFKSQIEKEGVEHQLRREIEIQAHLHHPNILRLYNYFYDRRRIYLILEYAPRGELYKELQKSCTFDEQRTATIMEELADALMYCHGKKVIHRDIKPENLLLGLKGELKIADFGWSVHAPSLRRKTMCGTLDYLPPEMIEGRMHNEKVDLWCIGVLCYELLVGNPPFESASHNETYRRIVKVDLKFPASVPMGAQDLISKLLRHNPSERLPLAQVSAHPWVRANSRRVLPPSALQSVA

Row | IC50 (Aurora kinase B) [nM] | IC50 [1] [nM] | IC50 [2] [nM] | IC50 [3] [nM] | IC50 [4] [nM] | Compound
1 | 299 | 158 | 2170 | 36 | 13600 | COc1ccc(-c2nc3c(NCCCNC(=O)C4CCCC4)c(-c4nc(C(=O)O)cs4)cnc3[nH]2)cc1
2 | 889 | 448 | 165 | 46 | > 30000 | COc1ccc(-c2nc3c(NCCCNC(=O)C4CCCC4)c(C(N)=S)cnc3[nH]2)cc1
3 | 2470 | 3230 | 128 | 388 | > 30000 | COc1ccc(-c2nc3c(NCCCNC(=O)C4CCCC4)c(-c4nc(C(=O)NCC(C)C)cs4)cnc3[nH]2)cc1
4 | – | – | – | 859 | – | O=C(O)c1ccc(-c2cnc3nc(-c4ccc(OCCN5CCCCC5)cc4)[nH]c3c2)cc1
5 | 12100 | 6750 | 1780 | 650 | > 30000 | COc1ccc(-c2nc3cc(-c4csc(C(C)=O)c4)cnc3[nH]2)cc1
6 | – | – | – | 1800 | – | CNc1c(-c2ccc(C(=O)O)cc2)cnc2nc(-c3ccc(OC)cc3)[nH]c12
7 | – | 395 | > 30000 | 129 | – | COc1ccc(-c2nc3cc(-c4cc(C(=O)O)cs4)cnc3[nH]2)cc1
8 | – | 114 | > 30000 | 49 | – | COc1ccc(-c2nc3ncc(-c4csc(C(=O)O)c4)cc3[nH]2)cc1
9 | > 5320 | 469 | 72 | 93 | > 30000 | COc1cc2ncn(-c3cc(OCc4ccccc4S(C)(=O)=O)c(C#N)s3)c2cc1OC [GSK-319347A]
10 | 1380 | 412 | 170 | 98 | > 30000 | COCCNC(=O)c1cc(-c2cnc3[nH]c(-c4ccc(OC)cc4)nc3c2)cs1
11 | – | 867 | > 30000 | 256 | – | COc1ccc(-c2nc3ncc(-c4ccc(C(=O)O)s4)cc3[nH]2)cc1
12 | 1300 | 1100 | > 3000 | 460 | > 30000 | COc1ccc(-c2nc3c(OCCCNC(=O)C4CCCC4)c(-c4csc(C(=O)O)c4)cnc3[nH]2)cc1
13 | 284 | 42 | 7 | 9 | 1450 | COc1ccc(-c2nc3c(NCCCNC(=O)C4CCCC4)c(-c4nc(C(N)=O)cs4)cnc3[nH]2)cc1
14 | – | 3300 | – | 1040 | – | CNc1c(-c2ccc(C(=O)O)s2)cnc2[nH]c(-c3ccc(OC)cc3)nc12
15 | – | 11600 | > 30000 | 1050 | – | COc1ccc(-c2nc3ncc(-c4cc(C(=O)O)co4)cc3[nH]2)cc1
16 | 2300 | 205 | 268 | 30 | 984 | COc1ccc(-c2nc3cc(-c4csc(C(N)=O)c4)cnc3[nH]2)cc1
17 | – | 2560 | 851 | 203 | – | CNC(=O)c1cc(-c2cnc3nc(-c4ccc(OC)cc4)[nH]c3c2)cs1
18 | – | > 30000 | – | > 30000 | – | COc1ccc(-c2nc3cc(-c4csc(C#N)c4)cnc3[nH]2)cc1
19 | 2820 | 1090 | 89 | 219 | > 30000 | CCC(C)CNC(=O)c1cc(-c2cnc3[nH]c(-c4ccc(OC)cc4)nc3c2)cs1 (stereo not given)
20 | 156 | > 30000 | – | 759 | > 30000 | COc1ccc(-c2nc3c(OCCCNC(=O)C4CCCC4)c(Br)cnc3[nH]2)cc1
21 | 1680 | 330 | 136 | 100 | > 30000 | COc1ccc(-c2nc3cc(-c4csc(C(=O)NCC(C)(C)CO)c4)cnc3[nH]2)cc1

From ChEMBL document CHEMBL3124838, “Discovery of 6-aryl-azabenzimidazoles that inhibit the TBK1/IKK-ε kinases” (Bioorg Med Chem Lett, 2014)
